Active and inactive are the calls of the source. The calls are words filed in the database; no cut-off is given here.
Key:
Plasma [1] = assay: Anticoagulant activity in human plasma assessed as prolongation of activated partial thromboplastin time by measuring concentration required to double APTT incubated for 4 mins by coagulometer analysis; format: functional, cell-free
Outline: (§1)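 Pooled normal citrated human plasma (90 μL) mixed with 10 μL compound and 100 μL prewarmed ellagic acid APTT reagent, incubated 4 min at 37 °C, then recalcified with 100 μL prewarmed 25 mM CaCl2. Clot time read on a fibrometer (one-stage recalcification). Water blank gave the baseline. Concentration doubling APTT came from a quadratic trend-line fit.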

Plasma [2] = assay: Anticoagulant activity in pooled human plasma assessed as prolongation of activated partial thromboplastin time incubated for 4 mins by coagulometer analysis; format: functional, cell-free; outline: as §1
[3] = Cytotoxicity against human HT-29 cells assessed as inhibition of spheroid growth; settings: HT-29 cell spheroids
HT-29 [4] = assay: Cytotoxicity against human HT-29 cells assessed as reduction in cell viability at 100 uM incubated for 60 to 72 hrs by MTT assay; format: toxicity, cell-based; settings: ht-29, 100 µM, time 60-72 hrs
Outline: (§2)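 HT-29 monolayer cells were seeded at about 2.5 × 10^3 per well in DMEM:F12 with 10% FBS and incubated overnight at 37 °C, 5% CO2. Compound was added for 60–72 h. MTT (5 mg/mL in PBS) was added for 2–3 h, crystals were dissolved in DMSO and absorbance read at 590 nm. Results are percent of vehicle control, at least three replicates.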

Mus musculus = assay: Antithrombotic activity in ICR mouse model of tail-bleeding assessed as increase in blood loss at 100 mg/kg, iv
HT-29 [5] = assay: Antitumor activity against human HT-29 cells xenografted in NCR nude mouse assessed as reduction in tumor growth at 100 mg/kg, ip administered 3 times a week for 3 weeks; format: functional, organism-based
HT-29 [6] = assay: Anticancer activity against human HT-29 cells assessed as inhibition of CD133+ expression level; format: functional, cell-based
Plasma [7] = assay: Anticoagulant activity in pooled human plasma assessed as prolongation of activated partial thromboplastin time at 900 uM incubated for 4 mins by coagulometer analysis; format: functional; outline: as §1
HT-29 [8] = assay: Cytotoxicity against human HT-29 cells assessed as reduction in cell viability incubated for 60 to 72 hrs by MTT assay; format: toxicity, cell-based; settings: time 60-72 hrs; outline: as §2
HT-29 [9] = assay: Anticancer activity against human HT-29 cells assessed as inhibition of DCAMLK1 expression level; format: functional, cell-based
HT-29 [10] = assay: Anticancer activity against human HT-29 cells assessed as inhibition of LGR5 expression level; format: functional, cell-based
HT-29 [11] = assay: Anticancer activity against human HT-29 cells assessed as inhibition of CXCR4+ expression level; format: functional, cell-based

Row | Structure (SMILES) | Activity (Plasma [1]) | Activity (Plasma [2]) | IC50 [3] [µM] | Activity (HT-29 [4]) | Activity (Mus musculus) | Activity (HT-29 [5]) | Activity (HT-29 [6]) | APTT (Plasma [7]) [s] | Activity (HT-29 [8]) | Activity (HT-29 [9]) | Activity (HT-29 [10]) | Activity (HT-29 [11])
1 | CC(C)CCC[C@@H](C)[C@H]1CC[C@H]2[C@@H]3CC=C4C[C@@H](OCCCCCCCCOc5cc(-c6oc7cc(OS(=O)(=O)[O-])cc(OCCCOc8cc(OS(=O)(=O)[O-])cc9oc(-c%10ccc(OS(=O)(=O)[O-])c(OS(=O)(=O)[O-])c%10)c(OS(=O)(=O)[O-])c(=O)c89)c7c(=O)c6OS(=O)(=O)[O-])ccc5OS(=O)(=O)[O-])CC[C@]4(C)[C@H]3CC[C@]12C.[Na+].[Na+].[Na+].[Na+].[Na+].[Na+].[Na+] | Active | Dose-Dependent Effect | 0.8 | Toxic | Active |  |  |  |  |  |  | 
2 | O=c1c(OS(=O)(=O)[O-])c(-c2ccc(OS(=O)(=O)[O-])c(OS(=O)(=O)[O-])c2)oc2cc(OS(=O)(=O)[O-])cc(OCCCOc3cc(OS(=O)(=O)[O-])cc4oc(-c5ccc(OS(=O)(=O)[O-])c(OS(=O)(=O)[O-])c5)c(OS(=O)(=O)[O-])c(=O)c34)c12.[Na+].[Na+].[Na+].[Na+].[Na+].[Na+].[Na+].[Na+] |  | Dose-Dependent Effect | 29.6 |  |  | Active | Active | 68 | Non-Toxic | Active | Active | Active
3 | O=c1c(OS(=O)(=O)[O-])c(-c2ccc(OS(=O)(=O)[O-])cc2OS(=O)(=O)[O-])oc2cc(OS(=O)(=O)[O-])cc(OCC3CCC(COc4cc(OS(=O)(=O)[O-])cc5oc(-c6ccc(OS(=O)(=O)[O-])cc6OS(=O)(=O)[O-])c(OS(=O)(=O)[O-])c(=O)c45)CC3)c12.[Na+].[Na+].[Na+].[Na+].[Na+].[Na+].[Na+].[Na+] (stereo not drawn) |  |  | 17.9 |  |  |  |  |  | Non-Toxic |  |  | 
4 | O=c1c(OS(=O)(=O)[O-])c(-c2ccc(OS(=O)(=O)[O-])c(OS(=O)(=O)[O-])c2)oc2cc(OS(=O)(=O)[O-])cc(OCC3CCC(COc4cc(OS(=O)(=O)[O-])cc5oc(-c6ccc(OS(=O)(=O)[O-])c(OS(=O)(=O)[O-])c6)c(OS(=O)(=O)[O-])c(=O)c45)CC3)c12.[Na+].[Na+].[Na+].[Na+].[Na+].[Na+].[Na+].[Na+] (stereo not drawn) |  |  | 4 |  |  |  |  |  | Non-Toxic |  |  | 

Reference: ChEMBL document CHEMBL5316316, “Designing Synthetic, Sulfated Glycosaminoglycan Mimetics That Are Orally Bioavailable and Exhibiting In Vivo Anticancer Activity” (J Med Chem, 2023)
